≈ marks a conversion by molar mass, not a printed value.
Experiments:
[1] = tested on: Aspergillus niger; test: Antifungal activity against Aspergillus niger ATCC 6275 after 72 hrs by serial sub-cultivation method; assay type: functional; settings: ATCC 6275, 72 h
Outline: (§1)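 MFC was found by serial sub-cultivation of 2 µl into plates holding 100 µl broth per well, then incubation 72 h at 28 °C. MFC is the lowest concentration with no visible growth, taken as 99.5% killing of the original inoculum. Spore inocula came from malt agar cultures washed with 0.85% saline and 0.1% Tween 80.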

[2] = tested on: Aspergillus versicolor; test: Antifungal activity against Aspergillus versicolor ATCC 11730 after 72 hrs by serial dilution method; assay type: functional; settings: ATCC 11730, 72 h
Outline: (§2)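 Fungi were kept on malt agar at 4 °C and sub-cultured monthly. Spores were washed off the agar with sterile 0.85% saline containing 0.1% Tween 80 (v/v). Modified microdilution in 96-well plates. MIC is the lowest concentration with no visible growth under the binocular microscope. Inoculum checked on malt agar for contamination and validity.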

[3] = tested on: Aspergillus versicolor; test: Antifungal activity against Aspergillus versicolor ATCC 11730 after 72 hrs by serial sub-cultivation method; assay type: functional; settings: ATCC 11730, 72 h; outline: as §1
[4] = tested on: Aspergillus flavus; test: Antifungal activity against Aspergillus flavus ATCC 9643 after 72 hrs by serial dilution method; assay type: functional; settings: ATCC 9643, 72 h; outline: as §2
[5] = tested on: Aspergillus flavus; test: Antifungal activity against Aspergillus flavus ATCC 9643 after 72 hrs by serial sub-cultivation method; assay type: functional; settings: ATCC 9643, 72 h; outline: as §1
[6] = tested on: Fulvia fulva; test: Antifungal activity against Fulvia fulva TK 5318 after 72 hrs by serial dilution method; assay type: functional; settings: TK 5318, 72 h; outline: as §2
[7] = tested on: Fulvia fulva; test: Antifungal activity against Fulvia fulva TK 5318 after 72 hrs by serial sub-cultivation method; assay type: functional; settings: TK 5318, 72 h; outline: as §1
[8] = tested on: Bacillus cereus; test: Antibacterial activity against Bacillus cereus clinical isolate after 24 hrs; assay type: functional
Outline: (§3)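 Broth microdilution MIC in 96-well plates. Compounds in LB broth with bacterial inoculum of 1.0 × 10^4 cfu per well, from suspensions adjusted with sterile saline to 1.0 × 10⁵ CFU/ml. Incubated 24 h at […] as printed. MIC taken as the lowest concentration with no visible growth under the binocular microscope. OD at 655 nm also read against blank. Streptomycin and ampicillin as positive controls. Duplicate, repeated three times.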

[9] = tested on: Bacillus cereus; test: Antibacterial activity against Bacillus cereus clinical isolate after 72 hrs by serial sub-cultivation method; assay type: functional
Outline: (§4)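 MBC was found by serial sub-cultivation of 2 µl from the MIC wells into plates holding 100 µl broth per well, then incubation for 72 h. MBC is the lowest concentration with no visible growth, i.e. 99.5% killing of the original inoculum. Bacterial inoculum was 1.0 × 10^4 cfu per well in LB broth. Duplicate, repeated three times.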

[10] = tested on: Micrococcus flavus; test: Antibacterial activity against Micrococcus flavus ATCC 10240 after 24 hrs; assay type: functional; settings: ATCC 10240, 24 h; outline: as §3
[11] = tested on: Micrococcus flavus; test: Antibacterial activity against Micrococcus flavus ATCC 10240 after 72 hrs by serial sub-cultivation method; assay type: functional; settings: ATCC 10240, 72 h; outline: as §4
[12] = tested on: Staphylococcus aureus; test: Antibacterial activity against Staphylococcus aureus ATCC 6538 after 24 hrs; assay type: functional; settings: ATCC 6538, 24 h; outline: as §3
[13] = tested on: Staphylococcus aureus; test: Antibacterial activity against Staphylococcus aureus ATCC 6538 after 72 hrs by serial sub-cultivation method; assay type: functional; settings: ATCC 6538, 72 h; outline: as §4
[14] = tested on: Escherichia coli; test: Antibacterial activity against Escherichia coli ATCC 35210 after 24 hrs; assay type: functional; settings: ATCC 35210, 24 h; outline: as §3
[15] = tested on: Escherichia coli; test: Antibacterial activity against Escherichia coli ATCC 35210 after 72 hrs by serial sub-cultivation method; assay type: functional; settings: ATCC 35210, 72 h; outline: as §4
[16] = tested on: Pseudomonas aeruginosa; test: Antibacterial activity against Pseudomonas aeruginosa ATCC 27853 after 24 hrs; assay type: functional; settings: ATCC 27853, 24 h; outline: as §3
[17] = tested on: Pseudomonas aeruginosa; test: Antibacterial activity against Pseudomonas aeruginosa ATCC 27853 after 72 hrs by serial sub-cultivation method; assay type: functional; settings: ATCC 27853, 72 h; outline: as §4
[18] = tested on: Proteus mirabilis; test: Antibacterial activity against Proteus mirabilis after 24 hrs; assay type: functional; outline: as §3
[19] = tested on: Proteus mirabilis; test: Antibacterial activity against Proteus mirabilis after 72 hrs by serial sub-cultivation method; assay type: functional; outline: as §4
[20] = tested on: Salmonella typhimurium; test: Antibacterial activity against Salmonella Typhimurium ATCC 13311 after 24 hrs; assay type: functional, Salmonella enterica subsp. enterica serovar Typhimurium; settings: Salmonella enterica, ATCC 13311, 24 h; outline: as §3
[21] = tested on: Salmonella typhimurium; test: Antibacterial activity against Salmonella Typhimurium ATCC 13311 after 72 hrs by serial sub-cultivation method; assay type: functional, Salmonella enterica subsp. enterica serovar Typhimurium; settings: Salmonella enterica, ATCC 13311, 72 h; outline: as §4
[22] = tested on: Listeria monocytogenes; test: Antibacterial activity against Listeria monocytogenes NCTC 7973 after 24 hrs; assay type: functional; settings: NCTC 7973, 24 h; outline: as §3
[23] = tested on: Listeria monocytogenes; test: Antibacterial activity against Listeria monocytogenes NCTC 7973 after 72 hrs by serial sub-cultivation method; assay type: functional; settings: NCTC 7973, 72 h; outline: as §4
[24] = tested on: Talaromyces funiculosus; test: Antifungal activity against Penicillium funiculosum ATCC 36839 after 72 hrs by serial dilution method; assay type: functional; settings: ATCC 36839, 72 h; outline: as §2
[25] = tested on: Talaromyces funiculosus; test: Antifungal activity against Penicillium funiculosum ATCC 36839 after 72 hrs by serial sub-cultivation method; assay type: functional; settings: ATCC 36839, 72 h; outline: as §1
[26] = tested on: Penicillium ochrochloron; test: Antifungal activity against Penicillium ochrochloron ATCC 9112 after 72 hrs by serial dilution method; assay type: functional; settings: ATCC 9112, 72 h; outline: as §2
[27] = tested on: Penicillium ochrochloron; test: Antifungal activity against Penicillium ochrochloron ATCC 9112 after 72 hrs by serial sub-cultivation method; assay type: functional; settings: ATCC 9112, 72 h; outline: as §1
[28] = tested on: Trichoderma viride; test: Antifungal activity against Trichoderma viride IAM 5061 after 72 hrs by serial dilution method; assay type: functional; settings: IAM 5061, 72 h; outline: as §2
[29] = tested on: Trichoderma viride; test: Antifungal activity against Trichoderma viride IAM 5061 after 72 hrs by serial sub-cultivation method; assay type: functional; settings: IAM 5061, 72 h; outline: as §1
[30] = tested on: Aspergillus niger; test: Antifungal activity against Aspergillus niger ATCC 6275 after 72 hrs by serial dilution method; assay type: functional; settings: ATCC 6275, 72 h; outline: as §2
[31] = tested on: Aspergillus fumigatus; test: Antifungal activity against Aspergillus fumigatus plant isolate after 72 hrs by serial dilution method
[32] = tested on: Aspergillus fumigatus; test: Antifungal activity against Aspergillus fumigatus plant isolate after 72 hrs by serial sub-cultivation method

Compound | MFC [1] [µM] | MIC [2] [µM] | MFC [3] [µM] | MIC [4] [µM] | MFC [5] [µM] | MIC [6] [µM] | MFC [7] [µM] | MIC [8] [µM] | MBC [9] [µM] | MIC [10] [µM] | MBC [11] [µM] | MIC [12] [µM] | MBC [13] [µM] | MIC [14] [µM] | MBC [15] [µM] | MIC [16] [µM] | MBC [17] [µM] | MIC [18] [µM] | MBC [19] [µM] | MIC [20] [µM] | further results
O=C1N/C(=N/c2nc(C34CC5CC(CC(C5)C3)C4)cs2)S/C1=C\c1ccccc1[N+](=O)[O-] | 21.5 (≈ 10 µg/mL) | 10.8 (≈ 5.04 µg/mL) | 16.1 (≈ 7.51 µg/mL) | 16.1 (≈ 7.51 µg/mL) | 21.5 (≈ 10 µg/mL) | 5.4 (≈ 2.52 µg/mL) | 10.8 (≈ 5.04 µg/mL) | 10.8 (≈ 5.04 µg/mL) | 21.5 (≈ 10 µg/mL) | 21.5 (≈ 10 µg/mL) | 43 (≈ 20.1 µg/mL) | 16.1 (≈ 7.51 µg/mL) | 21.5 (≈ 10 µg/mL) | 21.5 (≈ 10 µg/mL) | 43 (≈ 20.1 µg/mL) | 21.5 (≈ 10 µg/mL) | 43 (≈ 20.1 µg/mL) | 43 (≈ 20.1 µg/mL) | 64.5 (≈ 30.1 µg/mL) | 21.5 (≈ 10 µg/mL) | MBC [21]: 43 µM (≈ 20.1 µg/mL); MIC [22]: 21.5 µM (≈ 10 µg/mL); MBC [23]: 43 µM (≈ 20.1 µg/mL); MIC [24]: 10.8 µM (≈ 5.04 µg/mL); MFC [25]: 21.5 µM (≈ 10 µg/mL); MIC [26]: 10.8 µM (≈ 5.04 µg/mL); MFC [27]: 21.5 µM (≈ 10 µg/mL); MIC [28]: 10.8 µM (≈ 5.04 µg/mL); MFC [29]: 21.5 µM (≈ 10 µg/mL); MIC [30]: 16.1 µM (≈ 7.51 µg/mL); MIC [31]: 10.8 µM (≈ 5.04 µg/mL); MFC [32]: 21.5 µM (≈ 10 µg/mL)
O=C1N/C(=N/c2nc(C34CC5CC(CC(C5)C3)C4)cs2)S/C1=C\c1cccc([N+](=O)[O-])c1 | 21.5 (≈ 10 µg/mL) | 16.1 (≈ 7.51 µg/mL) | 21.5 (≈ 10 µg/mL) | 16.1 (≈ 7.51 µg/mL) | 21.5 (≈ 10 µg/mL) | 10.8 (≈ 5.04 µg/mL) | 16.1 (≈ 7.51 µg/mL) | 16.1 (≈ 7.51 µg/mL) | 21.5 (≈ 10 µg/mL) | 21.5 (≈ 10 µg/mL) | 43 (≈ 20.1 µg/mL) | 21.5 (≈ 10 µg/mL) | 43 (≈ 20.1 µg/mL) | 21.5 (≈ 10 µg/mL) | 21.5 (≈ 10 µg/mL) | 21.5 (≈ 10 µg/mL) | 43 (≈ 20.1 µg/mL) | 43 (≈ 20.1 µg/mL) | 64.5 (≈ 30.1 µg/mL) | 10.8 (≈ 5.04 µg/mL) | MBC [21]: 21.5 µM (≈ 10 µg/mL); MIC [22]: 21.5 µM (≈ 10 µg/mL); MBC [23]: 43 µM (≈ 20.1 µg/mL); MIC [24]: 10.8 µM (≈ 5.04 µg/mL); MFC [25]: 21.5 µM (≈ 10 µg/mL); MIC [26]: 10.8 µM (≈ 5.04 µg/mL); MFC [27]: 21.5 µM (≈ 10 µg/mL); MIC [28]: 5.4 µM (≈ 2.52 µg/mL); MFC [29]: 10.8 µM (≈ 5.04 µg/mL); MIC [30]: 10.8 µM (≈ 5.04 µg/mL); MIC [31]: 16.1 µM (≈ 7.51 µg/mL); MFC [32]: 21.5 µM (≈ 10 µg/mL)
COc1ccc(/C=C2\S/C(=N\c3nc(C45CC6CC(CC(C6)C4)C5)cs3)NC2=O)cc1 | 23.1 (≈ 10.4 µg/mL) | 17.3 (≈ 7.81 µg/mL) | 23.1 (≈ 10.4 µg/mL) | 17.3 (≈ 7.81 µg/mL) | 23.1 (≈ 10.4 µg/mL) | 5.8 (≈ 2.62 µg/mL) | 23.1 (≈ 10.4 µg/mL) | 23.1 (≈ 10.4 µg/mL) | 23.1 (≈ 10.4 µg/mL) | 23.1 (≈ 10.4 µg/mL) | 46.2 (≈ 20.9 µg/mL) | 23.1 (≈ 10.4 µg/mL) | 46.2 (≈ 20.9 µg/mL) | 11.6 (≈ 5.24 µg/mL) | 23.1 (≈ 10.4 µg/mL) | 11.6 (≈ 5.24 µg/mL) | 23.1 (≈ 10.4 µg/mL) | 46.2 (≈ 20.9 µg/mL) | 69.3 (≈ 31.3 µg/mL) | 11.6 (≈ 5.24 µg/mL) | MBC [21]: 23.1 µM (≈ 10.4 µg/mL); MIC [22]: 23.1 µM (≈ 10.4 µg/mL); MBC [23]: 46.2 µM (≈ 20.9 µg/mL); MIC [24]: 11.6 µM (≈ 5.24 µg/mL); MFC [25]: 23.1 µM (≈ 10.4 µg/mL); MIC [26]: 11.6 µM (≈ 5.24 µg/mL); MFC [27]: 23.1 µM (≈ 10.4 µg/mL); MIC [28]: 11.6 µM (≈ 5.24 µg/mL); MFC [29]: 23.1 µM (≈ 10.4 µg/mL); MIC [30]: 17.3 µM (≈ 7.81 µg/mL); MIC [31]: 17.3 µM (≈ 7.81 µg/mL); MFC [32]: 23.1 µM (≈ 10.4 µg/mL)

Reference: ChEMBL document CHEMBL1157665, “Novel 4-thiazolidinone derivatives as potential antifungal and antibacterial drugs” (2010)
